This is an account of results in ChEMBL document CHEMBL4257579, “Analogs of penfluridol as chemotherapeutic agents with reduced central nervous system activity” (Bioorg Med Chem Lett, 2018).

As usually defined, the Ki is a measure of affinity in units of concentration, obtained from inhibition or displacement. By inhibition is commonly meant the share of the control response that was lost under treatment. By IC50 is commonly meant the concentration that inhibits the measured activity by half.

Assay [1] deals with Mu-type opioid receptor (Homo sapiens, UniProt P35372). The assay is described as follows: Displacement of [3H]DAMGO from human MOR expressed in HEK cells by radioligand binding assay. The format is cell-based.
Sequence of Mu-type opioid receptor (P35372 whole entry): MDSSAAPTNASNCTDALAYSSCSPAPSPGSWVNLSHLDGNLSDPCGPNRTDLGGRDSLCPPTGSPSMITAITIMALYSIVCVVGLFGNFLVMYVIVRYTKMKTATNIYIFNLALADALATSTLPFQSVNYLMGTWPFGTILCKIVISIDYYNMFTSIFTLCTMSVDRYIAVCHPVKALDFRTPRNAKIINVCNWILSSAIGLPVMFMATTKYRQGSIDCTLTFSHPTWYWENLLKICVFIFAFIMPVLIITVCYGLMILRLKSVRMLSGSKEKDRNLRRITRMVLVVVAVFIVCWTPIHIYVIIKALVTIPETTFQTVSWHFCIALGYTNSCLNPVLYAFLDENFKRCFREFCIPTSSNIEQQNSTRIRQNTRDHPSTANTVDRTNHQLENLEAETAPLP
For assay [2], the target named is 5-hydroxytryptamine receptor 2B (Homo sapiens, UniProt P41595). The assay is described as follows: Displacement of [3H]LSD from human 5-HT2B receptor expressed in HEK cells by radioligand binding assay relative to control. Particulars: concentration not given here. Format: cell-based. The arrangement: concentration or dose not given beside the values. (Loss of bound radioactivity is the signal in a displacement assay; it reports binding, not function.)
Sequence of 5-hydroxytryptamine receptor 2B (P41595 whole entry): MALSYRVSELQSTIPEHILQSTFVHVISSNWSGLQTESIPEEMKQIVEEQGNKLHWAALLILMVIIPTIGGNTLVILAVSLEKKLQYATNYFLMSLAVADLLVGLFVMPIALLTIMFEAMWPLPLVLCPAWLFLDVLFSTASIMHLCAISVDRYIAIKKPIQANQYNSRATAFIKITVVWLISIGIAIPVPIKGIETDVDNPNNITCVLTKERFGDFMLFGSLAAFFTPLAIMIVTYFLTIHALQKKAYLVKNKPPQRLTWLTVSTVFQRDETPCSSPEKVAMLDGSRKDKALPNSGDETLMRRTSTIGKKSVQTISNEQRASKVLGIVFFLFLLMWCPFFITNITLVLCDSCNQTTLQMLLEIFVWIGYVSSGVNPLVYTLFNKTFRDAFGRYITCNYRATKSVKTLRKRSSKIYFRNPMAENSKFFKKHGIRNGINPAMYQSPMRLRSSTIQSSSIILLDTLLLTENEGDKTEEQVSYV

The target in assay [3] is T1, 5-hydroxytryptamine receptor 1A (Homo sapiens) (UniProt P08908).
T1 sequence (whole entry): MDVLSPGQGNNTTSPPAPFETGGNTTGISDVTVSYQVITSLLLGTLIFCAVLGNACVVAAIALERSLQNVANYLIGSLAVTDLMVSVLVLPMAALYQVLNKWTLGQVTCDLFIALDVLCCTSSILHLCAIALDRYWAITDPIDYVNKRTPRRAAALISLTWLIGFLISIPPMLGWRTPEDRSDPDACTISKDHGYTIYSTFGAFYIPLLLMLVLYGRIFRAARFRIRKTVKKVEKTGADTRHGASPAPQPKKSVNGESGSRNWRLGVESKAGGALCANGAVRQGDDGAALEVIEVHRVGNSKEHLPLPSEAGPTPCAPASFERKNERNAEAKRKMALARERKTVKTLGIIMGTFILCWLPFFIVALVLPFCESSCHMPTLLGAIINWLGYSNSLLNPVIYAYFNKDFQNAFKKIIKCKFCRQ
The assay can be described thus: Displacement of [3H]-Way100635 from human 5HT1A receptor expressed in stable CHO cell membranes by radioligand binding assay relative to control. The arrangement: concentration or dose not given beside the values. Particulars: concentration not given here.

The target in assay [4] is T2, Kappa-type opioid receptor (Homo sapiens, UniProt P41145). The assay is described as follows: Displacement of [3H]U69593 from KOR (unknown origin) expressed in HEK cells by radioligand binding assay relative to control. Format: cell-based. Also noted: concentration or dose not given beside the values. The following applies: concentration not given here.
T2 sequence (P41145 whole entry): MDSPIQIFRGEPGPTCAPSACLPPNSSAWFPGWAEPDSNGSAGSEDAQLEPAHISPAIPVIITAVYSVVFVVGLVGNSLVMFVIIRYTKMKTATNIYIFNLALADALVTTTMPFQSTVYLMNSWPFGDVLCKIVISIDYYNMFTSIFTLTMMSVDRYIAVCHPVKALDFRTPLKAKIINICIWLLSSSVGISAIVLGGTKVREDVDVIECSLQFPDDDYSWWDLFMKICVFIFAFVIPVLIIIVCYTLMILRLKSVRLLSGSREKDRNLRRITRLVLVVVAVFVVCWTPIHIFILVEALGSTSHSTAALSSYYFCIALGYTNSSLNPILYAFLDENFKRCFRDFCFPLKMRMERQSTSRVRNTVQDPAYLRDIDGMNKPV
The test system of assay [5] is MDA-MB-231. The assay can be described thus: Cytotoxicity against human MDA-MB-231 cells assessed as reduction in cell viability after 24 hrs by MTT assay. Format: functional, cell-based. Particulars: MDA-MB-231, 24 h. An outline of the steps: (§1)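 Cells exposed to compounds; viability read at 24, 48 and 72 h. Every experiment run in triplicate.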
(In general: Tetrazolium dyes change colour on reduction, which living cells bring about.)

Assay [6] concerns MDA-MB-231. The assay is described as follows: Cytotoxicity against human MDA-MB-231 cells assessed as reduction in cell viability after 72 hrs by MTT assay. Format: functional, cell-based. The following applies: MDA-MB-231, 72 h. An outline of the steps:
as §1

The target in assay [7] is Sodium-dependent dopamine transporter (Homo sapiens, UniProt Q01959). The assay is described as follows: Displacement of [3H]WIN35428 from human DAT expressed in HEK cells by radioligand binding assay. Format: cell-based.
Sequence of Sodium-dependent dopamine transporter (Q01959 whole entry): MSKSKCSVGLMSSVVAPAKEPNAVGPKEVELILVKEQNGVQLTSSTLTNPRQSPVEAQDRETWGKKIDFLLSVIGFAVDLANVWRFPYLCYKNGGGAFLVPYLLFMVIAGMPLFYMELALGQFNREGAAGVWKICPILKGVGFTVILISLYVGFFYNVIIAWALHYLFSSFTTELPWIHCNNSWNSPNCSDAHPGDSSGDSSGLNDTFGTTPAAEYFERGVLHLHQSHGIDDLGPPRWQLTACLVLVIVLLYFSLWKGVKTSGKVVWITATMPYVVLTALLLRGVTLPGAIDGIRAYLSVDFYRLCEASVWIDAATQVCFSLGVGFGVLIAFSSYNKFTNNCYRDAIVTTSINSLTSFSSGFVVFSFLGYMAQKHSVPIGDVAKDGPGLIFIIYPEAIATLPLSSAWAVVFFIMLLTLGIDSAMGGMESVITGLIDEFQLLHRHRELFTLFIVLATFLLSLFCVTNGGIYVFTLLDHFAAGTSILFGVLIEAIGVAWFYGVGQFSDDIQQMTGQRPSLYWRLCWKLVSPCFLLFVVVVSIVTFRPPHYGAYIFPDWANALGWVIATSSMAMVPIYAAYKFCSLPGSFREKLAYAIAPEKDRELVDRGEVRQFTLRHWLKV
Assay [8] concerns the target T3, D(1A) dopamine receptor (Homo sapiens, UniProt P21728). The assay can be described thus: Displacement of [3H]SCH23390 from human dopamine D1 receptor expressed in HEK293T cells by radioligand binding assay relative to control. The arrangement: concentration or dose not given beside the values. The following applies: concentration not given here. Format: cell-based.

The target of assay [9] is T2, Kappa-type opioid receptor. The assay can be described thus: Displacement of [3H]U69593 from KOR (unknown origin) expressed in HEK cells by radioligand binding assay. Format: cell-based.
The target of assay [10] is 5-hydroxytryptamine receptor 1D (Homo sapiens, UniProt P28221). The assay can be described thus: Displacement of [3H]5-CT from human 5-HT1D receptor expressed in HEK293T cells by radioligand binding assay. The format is cell-based. Particulars: read-out: Ki.
Sequence of 5-hydroxytryptamine receptor 1D (P28221 whole entry): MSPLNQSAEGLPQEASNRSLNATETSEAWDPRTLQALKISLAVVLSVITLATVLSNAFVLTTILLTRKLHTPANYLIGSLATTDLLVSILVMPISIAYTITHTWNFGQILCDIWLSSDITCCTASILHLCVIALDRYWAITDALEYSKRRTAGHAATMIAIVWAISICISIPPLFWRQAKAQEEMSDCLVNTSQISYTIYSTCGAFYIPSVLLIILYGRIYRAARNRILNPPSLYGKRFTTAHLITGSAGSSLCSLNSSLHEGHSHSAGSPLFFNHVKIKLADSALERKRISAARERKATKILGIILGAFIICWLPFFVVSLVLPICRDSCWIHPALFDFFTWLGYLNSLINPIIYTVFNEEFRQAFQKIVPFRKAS
In assay [11] the target is T4, D(4) dopamine receptor (Homo sapiens, UniProt P21917).
T4 sequence (P21917 whole entry): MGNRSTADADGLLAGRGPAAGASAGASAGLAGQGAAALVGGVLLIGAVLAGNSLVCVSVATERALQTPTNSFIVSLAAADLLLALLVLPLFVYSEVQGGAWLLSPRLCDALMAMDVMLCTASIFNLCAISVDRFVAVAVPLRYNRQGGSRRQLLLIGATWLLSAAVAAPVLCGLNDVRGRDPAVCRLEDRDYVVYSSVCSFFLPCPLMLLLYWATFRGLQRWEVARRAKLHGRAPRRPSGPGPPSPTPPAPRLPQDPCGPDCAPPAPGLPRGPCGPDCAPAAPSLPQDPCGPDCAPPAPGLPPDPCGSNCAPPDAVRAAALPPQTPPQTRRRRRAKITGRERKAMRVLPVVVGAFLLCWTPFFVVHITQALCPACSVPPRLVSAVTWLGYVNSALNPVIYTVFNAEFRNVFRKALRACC
The assay can be described thus: Displacement of [3H]N-methylspiperone from human dopamine D4 receptor by radioligand binding assay.

In assay [12] the target is Histamine H2 receptor (Homo sapiens, UniProt P25021). The assay can be described thus: Displacement of [3H]Cimetidine from human H2 receptor expressed in HEK cells by radioligand binding assay relative to control. The arrangement: concentration or dose not given beside the values. The following applies: concentration not given here. The format is cell-based.
Sequence of Histamine H2 receptor (P25021 whole entry): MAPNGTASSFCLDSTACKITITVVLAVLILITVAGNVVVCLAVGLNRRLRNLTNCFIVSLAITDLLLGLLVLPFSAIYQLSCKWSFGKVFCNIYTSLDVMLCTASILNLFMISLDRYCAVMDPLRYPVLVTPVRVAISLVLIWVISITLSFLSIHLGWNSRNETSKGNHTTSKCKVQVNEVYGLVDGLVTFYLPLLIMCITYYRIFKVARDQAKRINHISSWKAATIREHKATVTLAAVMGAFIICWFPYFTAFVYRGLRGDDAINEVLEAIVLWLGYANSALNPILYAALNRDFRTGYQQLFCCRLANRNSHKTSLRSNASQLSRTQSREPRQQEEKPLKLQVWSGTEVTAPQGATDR
In assay [13] the target is T5, D(3) dopamine receptor (Homo sapiens, UniProt P35462). The assay is described as follows: Displacement of [3H]N-methylspiperone from human dopamine D3 receptor expressed in HEK293T cells by radioligand binding assay. The format is cell-based.
T5 sequence (P35462 whole entry): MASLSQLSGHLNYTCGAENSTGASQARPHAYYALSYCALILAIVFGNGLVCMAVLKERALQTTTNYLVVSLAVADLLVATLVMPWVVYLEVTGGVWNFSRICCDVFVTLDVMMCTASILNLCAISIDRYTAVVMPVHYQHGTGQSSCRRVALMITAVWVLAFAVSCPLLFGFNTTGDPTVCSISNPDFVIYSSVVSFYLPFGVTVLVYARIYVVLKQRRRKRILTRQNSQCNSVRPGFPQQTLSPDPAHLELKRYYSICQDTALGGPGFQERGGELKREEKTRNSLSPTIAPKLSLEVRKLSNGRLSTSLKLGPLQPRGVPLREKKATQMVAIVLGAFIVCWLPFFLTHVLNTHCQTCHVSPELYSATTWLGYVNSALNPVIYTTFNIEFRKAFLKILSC
Assay [14] has as its target T6, 5-hydroxytryptamine receptor 1A (Homo sapiens, UniProt P08908).
T6 sequence (P08908 whole entry): T1 sequence (whole entry)
The assay is described as follows: Displacement of [3H]-Way100635 from human 5HT1A receptor expressed in stable CHO cell membranes by radioligand binding assay.

For assay [15], the system named is Lewis lung carcinoma cell line. The assay is described as follows: Cytotoxicity against mouse LLC cells harboring […] assessed as reduction in cell viability after 24 hrs by MTT assay. The format is functional, cell-based. An outline of the steps:
as §1

Assay [16] has as its target T3, D(1A) dopamine receptor. The assay can be described thus: Displacement of [3H]SCH23390 from human dopamine D1 receptor expressed in HEK293T cells by radioligand binding assay. Format: cell-based.
The target of assay [17] is T7, D(4) dopamine receptor (Homo sapiens) (UniProt P21917).
T7 sequence (whole entry): T4 sequence (P21917 whole entry)
The assay can be described thus: Displacement of [3H]N-methylspiperone from human dopamine D4 receptor by radioligand binding assay relative to control. Also noted: concentration or dose not given beside the values. The following applies: concentration not given here.

Assay [18] deals with Delta-type opioid receptor (Homo sapiens, UniProt P41143). The assay is described as follows: Displacement of [3H]DADLE from human DOR expressed in HEK cells by radioligand binding assay. The format is cell-based. The following applies: read-out: Ki.
Sequence of Delta-type opioid receptor (P41143 whole entry): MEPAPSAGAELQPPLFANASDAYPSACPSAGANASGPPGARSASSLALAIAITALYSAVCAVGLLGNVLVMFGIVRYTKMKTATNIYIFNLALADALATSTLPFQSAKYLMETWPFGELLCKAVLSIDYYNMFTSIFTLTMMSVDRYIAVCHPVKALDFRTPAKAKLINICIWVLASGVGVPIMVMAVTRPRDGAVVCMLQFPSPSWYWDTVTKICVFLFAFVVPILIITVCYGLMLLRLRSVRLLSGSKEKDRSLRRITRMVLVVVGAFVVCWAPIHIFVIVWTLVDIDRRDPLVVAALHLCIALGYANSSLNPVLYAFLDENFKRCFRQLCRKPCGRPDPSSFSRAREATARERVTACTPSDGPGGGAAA
Assay [19] has as its target 5-hydroxytryptamine receptor 2A (Homo sapiens, UniProt P28223). The assay is described as follows: Displacement of [3H]Ketanserin from 5-HT2A receptor (unknown origin) by radioligand binding assay relative to control. Also noted: concentration or dose not given beside the values. Particulars: concentration not given here.
The target in assay [20] is T8, 5-hydroxytryptamine receptor 2C (Homo sapiens) (UniProt P28335).
T8 sequence (whole entry): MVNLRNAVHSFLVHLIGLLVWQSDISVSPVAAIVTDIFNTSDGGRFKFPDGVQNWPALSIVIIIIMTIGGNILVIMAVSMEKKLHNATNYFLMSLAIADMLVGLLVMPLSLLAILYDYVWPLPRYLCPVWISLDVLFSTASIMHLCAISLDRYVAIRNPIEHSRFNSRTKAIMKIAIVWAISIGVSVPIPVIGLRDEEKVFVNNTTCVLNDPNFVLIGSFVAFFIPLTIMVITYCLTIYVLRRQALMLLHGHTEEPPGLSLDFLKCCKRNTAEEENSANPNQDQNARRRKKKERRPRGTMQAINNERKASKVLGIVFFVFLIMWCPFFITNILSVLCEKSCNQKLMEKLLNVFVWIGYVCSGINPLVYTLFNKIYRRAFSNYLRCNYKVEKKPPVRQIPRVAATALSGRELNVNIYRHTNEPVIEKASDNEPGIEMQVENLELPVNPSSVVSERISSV
The assay can be described thus: Displacement of [3H]Mesulergine from human 5-HT2C receptor expressed in HEK293FlpIN cells by radioligand binding assay relative to control. Format: cell-based. The arrangement: concentration or dose not given beside the values. Particulars: concentration not given here.

Assay [21] addresses 5-hydroxytryptamine receptor 6 (Homo sapiens, UniProt P50406). The assay is described as follows: Displacement of [3H]LSD from human 5-HT6 receptor expressed in HEK cells by radioligand binding assay relative to control. The arrangement: concentration or dose not given beside the values. The format is cell-based. Particulars: concentration not given here.
The target in assay [22] is T5, D(3) dopamine receptor. The assay is described as follows: Displacement of [3H]N-methylspiperone from human dopamine D3 receptor expressed in HEK293T cells by radioligand binding assay relative to control. The format is cell-based. The arrangement: concentration or dose not given beside the values. Particulars: concentration not given here.

T3 sequence (P21728 whole entry): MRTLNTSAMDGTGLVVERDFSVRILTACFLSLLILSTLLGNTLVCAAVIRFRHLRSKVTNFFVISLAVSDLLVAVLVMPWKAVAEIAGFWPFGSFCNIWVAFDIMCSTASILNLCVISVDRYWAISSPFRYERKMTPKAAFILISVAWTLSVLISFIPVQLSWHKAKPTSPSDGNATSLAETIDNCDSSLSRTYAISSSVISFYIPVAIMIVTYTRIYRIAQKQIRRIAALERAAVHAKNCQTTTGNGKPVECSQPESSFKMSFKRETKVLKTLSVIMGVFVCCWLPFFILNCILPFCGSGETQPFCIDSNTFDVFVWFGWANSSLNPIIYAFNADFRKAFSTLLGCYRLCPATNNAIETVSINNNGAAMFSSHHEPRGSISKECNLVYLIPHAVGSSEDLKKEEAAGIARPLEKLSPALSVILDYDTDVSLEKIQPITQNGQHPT
Sequence of 5-hydroxytryptamine receptor 2A (P28223 whole entry): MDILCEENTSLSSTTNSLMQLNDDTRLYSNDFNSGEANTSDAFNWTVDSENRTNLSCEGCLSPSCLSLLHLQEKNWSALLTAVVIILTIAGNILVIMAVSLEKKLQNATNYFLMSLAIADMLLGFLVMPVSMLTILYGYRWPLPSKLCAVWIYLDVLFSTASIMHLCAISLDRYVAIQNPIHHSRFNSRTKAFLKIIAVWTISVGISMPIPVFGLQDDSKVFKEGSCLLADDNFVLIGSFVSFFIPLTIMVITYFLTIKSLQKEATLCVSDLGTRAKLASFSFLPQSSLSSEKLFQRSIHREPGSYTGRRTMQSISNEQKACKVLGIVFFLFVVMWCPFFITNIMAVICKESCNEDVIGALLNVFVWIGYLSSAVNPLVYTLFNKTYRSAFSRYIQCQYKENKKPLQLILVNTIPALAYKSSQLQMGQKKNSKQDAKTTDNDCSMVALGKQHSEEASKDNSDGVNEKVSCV
Sequence of 5-hydroxytryptamine receptor 6 (P50406 whole entry): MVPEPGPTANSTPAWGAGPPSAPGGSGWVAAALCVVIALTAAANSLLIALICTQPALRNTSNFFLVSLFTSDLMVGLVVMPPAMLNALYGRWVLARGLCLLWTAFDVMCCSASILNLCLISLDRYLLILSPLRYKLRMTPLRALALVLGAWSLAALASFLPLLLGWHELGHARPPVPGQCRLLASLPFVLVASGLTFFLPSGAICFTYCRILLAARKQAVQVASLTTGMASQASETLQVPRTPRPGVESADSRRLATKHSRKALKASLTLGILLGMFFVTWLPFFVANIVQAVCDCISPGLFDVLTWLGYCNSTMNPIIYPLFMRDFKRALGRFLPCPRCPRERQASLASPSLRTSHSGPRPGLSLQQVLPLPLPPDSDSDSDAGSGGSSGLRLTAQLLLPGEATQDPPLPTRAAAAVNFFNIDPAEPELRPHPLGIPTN

For the compound `OC1(c2ccc(Cl)c(C(F)(F)F)c2)CCN(CCCC(c2ccccc2)c2ccccc2)CC1`, the Ki in assay [1] was determined as 70 nM; in assay [7] it was 121 nM; in assay [9], 1330 nM; in assay [10], 628 nM; in assay [11], 58 nM; in assay [13] it was 62 nM. Further, the Ki was 481 nM in [14], 135 nM in [16] and 1530 nM in [18]. Besides, the inhibition in assay [2] worked out at 92.5%; in assay [3] it was 97.2%; in assay [4], 98%; in assay [8], 97.2%; in assay [12], 89.5%; in assay [17], 98.9%. In addition, the inhibition in assay [19] was determined as 94.3%; in assay [20], 82.9%; in [21], 72.8%; in assay [22] it was 97.4%. For the same compound, the IC50 in assay [5] is 9.3 µM; in assay [6] it was 8.4 µM; in assay [15], 11.4 µM.

In the case of `OC1(c2ccc(Cl)c(C(F)(F)F)c2)CCN(CCCN(c2ccc(F)cc2)c2ccc(F)cc2)CC1`, the Ki is 902 nM in assay [1]; 1190 nM in assay [7]; 667 nM in assay [9]; 752 nM in [10]; 25 nM in assay [11]; 474 nM in [13]. Further, the Ki in assay [14] is 1260 nM; in [16], 300 nM; in assay [18], 1560 nM. The inhibition was determined as 95.5% in assay [2]; 94.2% in [3]; 69.8% in assay [4]; 96.8% in assay [8]; 98.3% in assay [12]; 76.5% in [17]. Moreover, the inhibition in assay [19] came out at 94.6%; in assay [20], 86.7%; in assay [21], 86.4%; in assay [22], 94.4%. Also, the IC50 in assay [5] worked out at 6.7 µM; in [6] it was 3.5 µM; in assay [15], 7 µM.
